In ChEMBL document CHEMBL1165943, “Design and synthesis of new anticancer pyrimidines with multiple-kinase inhibitory effect” (Bioorg Med Chem, 2010):

How the values were obtained:
[1] = tested on: HL-60(TB); experiment: Cytotoxicity against human HL-60(TB) cells assessed as cell growth at 0.001 uM after 48 hrs by sulforhodamine B assay; format: functional; settings: HL-60, 48 h, read-out: Activity
Summary of the method: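 Five-concentration HL-60(TB) test in RPMI 1640 with 5% FBS and 2 mM L-glutamine. Cells are plated at 5,000–40,000/well and a TCA-fixed time-zero plate is read at drug addition after 24 h. Drug is dissolved in DMSO and given as five 10-fold or ½log dilutions for 48 h at 37 °C, 5% CO2. Settled cells are fixed with TCA, stained with SRB and read at 515 nm.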

[2] = tested on: MOLT-4; experiment: Cytotoxicity against human MOLT4 cells assessed as cell growth at 10 uM; format: functional; settings: Homo sapiens, MOLT-4; read-out: Activity
Summary of the method: (§1)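 Single-dose screen at 10 μM across the 60-cell-line panel. Cells grown in RPMI 1640 with 5% FBS and 2 mM L-glutamine, seeded at 5,000–40,000 cells/well according to doubling time, and treated 24 h later. Exposure lasted 48 h at 37 °C, 5% CO₂. Adherent cells were fixed with cold TCA, suspension cells were fixed settled, and both were stained with SRB and read at 515 nm. Growth % was recorded, with inhibition % = 100 − growth %.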

[3] = tested on: RXF 393; experiment: Cytotoxicity against human RXF393 cells assessed as cell growth at 10 uM; format: functional; settings: Homo sapiens, RXF 393; read-out: Activity; summary of the method: as §1
[4] = tested on: SK-MEL-2; experiment: Cytotoxicity against human SK-MEL-2 cells assessed as cell growth at 10 uM after 48 hrs by sulforhodamine B assay; format: functional; settings: SK-MEL-2, 48 h, read-out: Activity
[5] = tested on: MCF7; experiment: Cytotoxicity against human MCF7 cells assessed as cell growth at 10 uM; format: functional; settings: Homo sapiens, MCF7; read-out: Activity; summary of the method: as §1
[6] = Cytotoxicity against human Hs 578T cells assessed as cell growth at 10 uM; format: functional; settings: read-out: Activity
Summary of the method: (§2)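 Single-concentration screen at 10 μM across the 60-cell-line panel (nine tissue types); growth percentage recorded per cell line, with inhibition taken as 100 minus growth percentage.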

[7] = tested on: HOP-92; experiment: Cytotoxicity against human HOP92 cells assessed as cell growth at 10 uM; format: functional; settings: Homo sapiens, HOP-92; read-out: Activity; summary of the method: as §2
[8] = tested on: BT-549; experiment: Cytotoxicity against human BT549 cells assessed as cell growth at 100 nM after 48 hrs by sulforhodamine B assay; format: functional; settings: BT-549, 48 h, read-out: Activity
Summary of the method: (§3)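 Cells grown in RPMI 1640 with 5% FBS and 2 mM L-glutamine, seeded at 5,000–40,000 cells/well by doubling time. Time-zero plates TCA-fixed after 24 h. Five concentrations (10-fold or half-log dilutions from DMSO stock) added; 48 h at 37 °C, 5% CO2. Cold TCA fixation (final 10%, 60 min, 4 °C), 0.4% SRB stain, dye solubilized in 10 mM trizma base, A515.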

[9] = tested on: SNB-19; experiment: Cytotoxicity against human SNB19 cells assessed as cell growth at 10 uM; format: functional; settings: read-out: Activity; summary of the method: as §1
[10] = tested on: NCI-H322M; experiment: Cytotoxicity against human NCI-H322M cells assessed as cell growth at 10 uM; format: functional; settings: Homo sapiens, NCI-H322M; read-out: Activity; summary of the method: as §1
[11] = tested on: HT-29; experiment: Cytotoxicity against human HT-29 cells assessed as cell growth at 10 uM after 48 hrs by sulforhodamine B assay; format: functional; settings: HT-29, 48 h, read-out: Activity
[12] = tested on: Malme-3M; experiment: Cytotoxicity against human MALME-3M cells assessed as cell growth at 10 uM; format: functional; settings: Homo sapiens, Malme-3M; read-out: Activity; summary of the method: as §1
[13] = tested on: CCRF-CEM; experiment: Cytotoxicity against human CCRF-CEM cells assessed as cell growth at 10 uM; format: functional; settings: Homo sapiens, CCRF-CEM; read-out: Activity; summary of the method: as §2
[14] = tested on: A549; experiment: Cytotoxicity against human A549 cells assessed as cell growth at 10 uM after 48 hrs by sulforhodamine B assay; format: functional; settings: A549, 48 h, read-out: Activity; summary of the method: as §3
[15] = tested on: HCT-15; experiment: Cytotoxicity against human HCT15 cells assessed as cell growth at 10 uM; format: functional; settings: Homo sapiens, HCT-15; read-out: Activity; summary of the method: as §2
[16] = tested on: UACC-62; experiment: Cytotoxicity against human UACC62 cells assessed as cell growth at 10 uM; format: functional; settings: Homo sapiens, UACC-62; read-out: Activity; summary of the method: as §1
[17] = tested on: MDA-MB-435; experiment: Cytotoxicity against human MDA-MB-435 cells assessed as cell growth at 10 uM; format: functional; settings: read-out: Activity; summary of the method: as §1
[18] = tested on: HCC 2998; experiment: Cytotoxicity against human HCC2998 cells assessed as cell growth at 10 uM; format: functional; settings: Homo sapiens, HCC 2998; read-out: Activity; summary of the method: as §2
[19] = tested on: MDA-MB-231; experiment: Cytotoxicity against human MDA-MB-231 cells assessed as cell growth at 10 uM; format: functional; settings: Homo sapiens, MDA-MB-231; read-out: Activity; summary of the method: as §1
[20] = tested on: OVCAR-4; experiment: Cytotoxicity against human OVCAR4 cells assessed as cell growth at 10 uM; format: functional; settings: Homo sapiens, OVCAR-4; read-out: Activity; summary of the method: as §1
[21] = Cytotoxicity against human […] cells assessed as cell growth at 10 uM; format: functional; settings: Homo sapiens, RPMI8266; read-out: Activity; summary of the method: as §1
[22] = tested on: OVCAR-3; experiment: Growth inhibition of human OVCAR-3 cells after 48 hrs by sulforhodamine B assay; format: functional, cell-based; settings: OVCAR-3, 48 h
Summary of the method: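 Cells grown in RPMI 1640 with 5% FBS and 2 mM L-glutamine, seeded at 5,000–40,000 cells/well according to doubling time. After 24 h, time-zero plates are TCA-fixed. Five concentrations (10-fold or ½log dilutions, DMSO stocks) are applied for 48 h at 37 °C, 5% CO₂. Cells are TCA-fixed, SRB-stained and read at 515 nm. IC₅₀ is taken from [(Ti−Tz)/(C−Tz)]×100 = 50.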

[23] = tested on: T47D; experiment: Cytotoxicity against human T47D cells assessed as cell growth at 100 nM after 48 hrs by sulforhodamine B assay; format: functional; settings: read-out: Activity
[24] = tested on: SK-MEL-28; experiment: Cytotoxicity against human SK-MEL-28 cells assessed as cell growth at 10 uM; format: functional; settings: Homo sapiens, SK-MEL-28; read-out: Activity; summary of the method: as §1
[25] = tested on: KM12; experiment: Cytotoxicity against human KM12 cells assessed as cell growth at 10 uM; format: functional; settings: Homo sapiens, KM12; read-out: Activity; summary of the method: as §1
[26] = tested on: LOX IMVI; experiment: Cytotoxicity against human LOXIMVI cells assessed as cell growth at 10 uM; format: functional; settings: Homo sapiens, LOX IMVI; read-out: Activity; summary of the method: as §1
[27] = tested on: SF-268; experiment: Cytotoxicity against human SF268 cells assessed as cell growth at 10 uM; format: functional; settings: Homo sapiens, SF-268; read-out: Activity; summary of the method: as §1
[28] = tested on: BT-549; experiment: Cytotoxicity against human BT549 cells assessed as cell growth at 10 uM; format: functional; settings: Homo sapiens, BT-549; read-out: Activity; summary of the method: as §2
[29] = tested on: OVCAR-8; experiment: Cytotoxicity against human OVCAR8 cells assessed as cell growth at 10 uM; format: functional; settings: Homo sapiens, OVCAR-8; read-out: Activity; summary of the method: as §1
[30] = tested on: SN12C; experiment: Cytotoxicity against human SN12C cells assessed as cell growth at 10 uM; format: functional; settings: Homo sapiens, SN12C; read-out: Activity; summary of the method: as §1

Work on `CC(=O)Nc1cccc(-c2ccc(-c3ccnc(NC(=O)Nc4cc(C(F)(F)F)cc(C(F)(F)F)c4)n3)cn2)c1.Cl` yielded a growth at 0.001 µM [1] of 95%, a growth at 10 µM [2] of 53.3% and a growth at 10 µM [3] of 121%. It also gave a growth at 10 µM [4] of -83%, a growth at 10 µM [5] of 7.95% and a growth at 10 µM [6] of 120%. It also gave a growth at 10 µM [7] of 72.4%, a growth at 0.1 µM [8] of 87% and a growth at 10 µM [9] of 50.5%. It also gave a growth at 10 µM [10] of 41.8%, a growth at 10 µM [11] of -64% and a growth at 10 µM [12] of 52.3%. The growth at 10 µM [13] was 43.3%, the growth at 10 µM [14] was -86% and the growth at 10 µM [15] was 60.3%. The growth at 10 µM [16] was 46.6%, the growth at 10 µM [17] was 73.9% and the growth at 10 µM [18] was 70.7%. The growth at 10 µM [19] was 65.5%, the growth at 10 µM [20] was 7.08% and the growth at 10 µM [21] was 38.1%. It also gave a GI50 [22] of 1.85 µM, an IC50 [22] of 1.85 µM and a TGI [22] of 4.23 µM. For the same compound, the CC50 ([22]; read-out: LC50 (the source's name)) was 9.69 µM, the growth at 0.1 µM [23] was 42% and the growth at 10 µM [24] was -37.6%. The growth at 10 µM [25] was 72.7%, the growth at 10 µM [26] was 49.4% and the growth at 10 µM [27] was 83.6%. It also gave a growth at 10 µM [28] of 47.3%, a growth at 10 µM [29] of 27.9% and a growth at 10 µM [30] of 68%.
